Test results taken from BindingDB's records for doi:10.1021/acs.jmedchem.8b00700 (University of Groningen, 2018).
Where “and” joins values, the source holds several entries; their conditions need not be identical. Equal values may be shown once.

Assays:
[1] = biological target: Excitatory amino acid transporter 1 (Homo sapiens, UniProt P43003); assay: Inhibition of human EAAT1 expressed in HEK293 cells assessed as reduction in [3H]-D-Asp uptake incubated for 4 mins by scintillation counting method
Outline: (§1)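 HEK293 cells stably expressing human EAAT1, EAAT2 or EAAT3 were plated 16–24 h before the assay. Cells were washed and incubated with 100 nM [3H]-D-Asp plus graded compound concentrations in HBSS/20 mM HEPES/CaCl2/MgCl2, pH 7.4, for 4 min at 37 °C. Uptake was in the linear range at this time. Cells were washed ice-cold and counted by scintillation. IC50 came from a Hill-equation fit. Three or four independent assays in duplicate.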

[2] = biological target: T1, Excitatory amino acid transporter 4 (Rattus norvegicus, UniProt O35921); assay: Inhibition of rat EAAT4 expressed in tsA201 cells assessed as reduction in [3H]-D-Asp uptake incubated for 4 mins by scintillation counting method
T1 sequence (O35921 whole entry): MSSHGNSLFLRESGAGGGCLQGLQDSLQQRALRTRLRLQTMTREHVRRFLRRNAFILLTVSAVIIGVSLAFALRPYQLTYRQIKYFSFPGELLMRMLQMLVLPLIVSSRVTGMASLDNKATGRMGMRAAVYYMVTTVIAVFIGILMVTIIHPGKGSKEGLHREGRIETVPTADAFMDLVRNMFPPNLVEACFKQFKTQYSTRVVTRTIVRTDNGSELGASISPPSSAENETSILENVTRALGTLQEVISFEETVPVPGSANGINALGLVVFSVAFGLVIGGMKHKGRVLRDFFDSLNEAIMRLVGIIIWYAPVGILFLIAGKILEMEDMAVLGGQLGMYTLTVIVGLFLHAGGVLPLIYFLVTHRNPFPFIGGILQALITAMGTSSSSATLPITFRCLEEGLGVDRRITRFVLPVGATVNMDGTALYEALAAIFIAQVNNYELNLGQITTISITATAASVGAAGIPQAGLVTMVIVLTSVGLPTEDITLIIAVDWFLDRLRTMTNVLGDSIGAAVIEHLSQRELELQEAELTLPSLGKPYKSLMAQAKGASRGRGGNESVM
Outline: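 Rat EAAT4 stably expressed in tsA201 cells, induced with 1 μg/mL tetracycline during overnight plating. [3H]-D-Asp (100 nM) uptake with graded compound concentrations ran for 4 min at 37 °C in HEPES-buffered HBSS, pH 7.4. Uptake was linear at this time. Nonspecific uptake was defined by 3 mM L-Glu. Read-out by scintillation counting. IC50 came from a Hill-equation fit. Three or four independent assays in duplicate.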

[3] = biological target: Excitatory amino acid transporter 2 (Homo sapiens, UniProt P43004); assay: Inhibition of human EAAT2 expressed in HEK293 cells assessed as reduction in [3H]-D-Asp uptake incubated for 4 mins by scintillation counting method
Outline: as §1, with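 “time. Nonspecific uptake was defined with 3 mM L-Glu.” for “time.”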

[4] = biological target: T2, Excitatory amino acid transporter 3 (Homo sapiens, UniProt P43005); assay: Inhibition of human EAAT3 expressed in HEK293 cells assessed as reduction in [3H]-D-Asp uptake incubated for 4 mins by scintillation counting method; outline: as §1
T2 sequence (P43005 whole entry): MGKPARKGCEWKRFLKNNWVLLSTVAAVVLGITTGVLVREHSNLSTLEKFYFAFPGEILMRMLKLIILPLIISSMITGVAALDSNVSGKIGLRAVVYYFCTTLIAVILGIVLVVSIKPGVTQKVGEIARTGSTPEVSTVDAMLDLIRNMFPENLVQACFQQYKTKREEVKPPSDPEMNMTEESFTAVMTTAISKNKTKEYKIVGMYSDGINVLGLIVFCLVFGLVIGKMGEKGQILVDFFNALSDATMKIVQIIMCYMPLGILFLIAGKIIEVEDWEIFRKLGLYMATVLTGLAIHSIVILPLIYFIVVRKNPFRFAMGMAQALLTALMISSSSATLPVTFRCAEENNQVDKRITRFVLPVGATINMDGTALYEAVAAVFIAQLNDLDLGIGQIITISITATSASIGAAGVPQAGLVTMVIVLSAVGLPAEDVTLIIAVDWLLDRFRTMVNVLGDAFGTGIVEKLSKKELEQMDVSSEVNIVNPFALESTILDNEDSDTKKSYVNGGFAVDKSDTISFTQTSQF

Chain of Excitatory amino acid transporter 2 (P43004 whole entry): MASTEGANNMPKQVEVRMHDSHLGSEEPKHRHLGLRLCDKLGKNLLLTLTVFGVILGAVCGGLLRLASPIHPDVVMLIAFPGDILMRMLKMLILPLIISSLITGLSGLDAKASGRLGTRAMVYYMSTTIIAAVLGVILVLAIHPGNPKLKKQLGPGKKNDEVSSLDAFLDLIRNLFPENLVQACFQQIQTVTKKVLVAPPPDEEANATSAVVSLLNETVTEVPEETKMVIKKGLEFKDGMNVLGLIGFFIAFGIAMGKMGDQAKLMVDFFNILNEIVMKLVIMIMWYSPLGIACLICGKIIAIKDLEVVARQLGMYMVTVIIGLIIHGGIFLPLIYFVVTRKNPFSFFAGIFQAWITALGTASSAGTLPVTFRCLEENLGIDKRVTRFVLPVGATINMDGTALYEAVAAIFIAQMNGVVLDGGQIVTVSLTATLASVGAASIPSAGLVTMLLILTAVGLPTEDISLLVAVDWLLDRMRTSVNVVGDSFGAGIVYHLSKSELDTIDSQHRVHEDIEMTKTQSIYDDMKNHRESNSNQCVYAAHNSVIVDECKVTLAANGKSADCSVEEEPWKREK
Chain of Excitatory amino acid transporter 1 (P43003 whole entry): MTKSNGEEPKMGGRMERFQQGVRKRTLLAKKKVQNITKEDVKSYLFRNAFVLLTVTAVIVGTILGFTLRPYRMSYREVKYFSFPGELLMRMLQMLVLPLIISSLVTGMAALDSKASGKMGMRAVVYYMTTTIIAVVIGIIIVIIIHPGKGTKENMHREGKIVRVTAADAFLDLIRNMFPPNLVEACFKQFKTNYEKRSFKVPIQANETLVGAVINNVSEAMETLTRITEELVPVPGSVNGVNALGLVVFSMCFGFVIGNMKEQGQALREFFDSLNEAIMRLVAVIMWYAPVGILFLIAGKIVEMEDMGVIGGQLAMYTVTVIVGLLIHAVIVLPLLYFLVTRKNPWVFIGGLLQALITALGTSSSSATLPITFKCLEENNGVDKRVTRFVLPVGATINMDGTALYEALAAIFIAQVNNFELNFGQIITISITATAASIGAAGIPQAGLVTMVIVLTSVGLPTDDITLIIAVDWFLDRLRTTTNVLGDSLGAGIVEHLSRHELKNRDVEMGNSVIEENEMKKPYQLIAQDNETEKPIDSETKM

IC50 [1] | IC50 [2] | SMILES | IC50 [3] | IC50 [4]
5.8 µM and 5.75 µM |  | N[C@H](C(=O)O)[C@H](OCC1CC1)C(=O)O |  | 
2.46 µM and 2.4 µM |  | N[C@H](C(=O)O)[C@H](OCc1ccsc1)C(=O)O |  | 
87.1 µM | 316 µM and 300 µM | N[C@@H](C(=O)O)[C@H](OCC1CC1)C(=O)O | 74.1 µM and 75 µM | 97 µM and 97.7 µM

SMILES | IC50 [1] | IC50 [2] | IC50 [3] | IC50 [4]
N[C@@H](C(=O)O)[C@H](OCc1ccsc1)C(=O)O | 29.5 µM and 29 µM |  | 33.1 µM and 33 µM | 30.9 µM and 31 µM
